We go through three compounds from ChEMBL document CHEMBL1833957, “P1-substituted symmetry-based human immunodeficiency virus protease inhibitors with potent antiviral activity against drug-resistant viruses” (J Med Chem, 2011).

pEC50: −log10 of the molar value. Values after ≈ are worked out from the molar mass of the structure shown.

Data set [1] in a line: Oral bioavailability in rat at 5 mg/kg. Particulars: in vivo. The class given is ADME, organism-based.
For data set [2], the system named is Human immunodeficiency virus 1. The data set is described as follows: Antiviral activity against wild type HIV1 pNL4-3 infected in human MT4 cells assessed as inhibition of virus-induced cell death after 5 days by MTT assay. The data set is classed as functional, organism-based. The settings on record: Human immunodeficiency virus 1, pNL4-3, MT4, 120 h. The essentials: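 EC50 measured against wild-type virus in MT-4 cells, with no human serum added.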
(In general: Tetrazolium dyes change colour on reduction, which living cells bring about.)

Data set [3] is described as follows: Metabolic stability in human liver microsomes assessed as disappearance of the compound after 20 mins. The data set is classed as ADME, Microsome. The settings on record: read-out: Drug metabolism.
Data set [4] is described as follows: Cmax in rat at 5 mg/kg, po co-administered with 5 mg/kg of CYP3A4 inhibitor ritonavir. The class given is ADME, organism-based. Also noted: dose 5 mg/kg, route oral. The settings on record: in vivo. Summed up:
(§1)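 Rats given 5 mg/kg orally together with 5 mg/kg ritonavir. Plasma Cmax is reported in μg/mL and AUC in μg h/mL.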

A short description of data set [5]: Oral bioavailability in rat at 5 mg/kg co-administered with 5 mg/kg of CYP3A4 inhibitor ritonavir relative to iv dose without ritonavir co-administration. The data set is classed as ADME, organism-based. Particulars: in vivo. The essentials:
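Rats given 5 mg/kg orally with 5 mg/kg ritonavir. Bioavailability (%) is calculated against an IV dose given without ritonavir.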

Data set [6] relates to Liver microsomes. Nature of the data set: Metabolic stability in human liver microsomes assessed as disappearance of the compound after 20 mins in the presence of 0.4 uM CYP3A4 inhibitor ritonavir. The class given is ADME, Microsome. On the technique in general: Liver microsomes are a subcellular fraction often used to study metabolism.
Data set [7] can be described thus: AUC in rat at 5 mg/kg, po. Also noted: dose 5 mg/kg, route oral. Particulars: plasma. The data set is classed as ADME, organism-based. The essentials: (§2)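 Rats given a single 5 mg/kg oral dose with no ritonavir. Plasma Cmax is reported in μg/mL and AUC in μg h/mL.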
The subject of data set [8] is Human immunodeficiency virus 1. The data set is described as follows: Antiviral activity against HIV1 A17 harboring protease L10F, V32I, M46I, I47V, Q58E and I84V mutant infected in human MT4 cells assessed as inhibition of virus-induced cell death after 5 days by MTT assay relative to wild type HIV1 pNL4-3. The class given is functional.
Data set [9] is described as follows: AUC in rat at 5 mg/kg, po co-administered with 5 mg/kg of CYP3A4 inhibitor ritonavir. The data set is classed as ADME, organism-based. Particulars: plasma. Summed up: as §1
Data set [10] deals with Human immunodeficiency virus 1. The data set is described as follows: Antiviral activity against HIV1 B26 harboring protease L33F, K45I, M46I, I50V, A71V and V82F mutant infected in human MT4 cells assessed as inhibition of virus-induced cell death after 5 days by MTT assay relative to wild type HIV1 pNL4-3. The class given is functional.
Data set [11] is described as follows: Cmax in rat at 5 mg/kg, po. The class given is ADME, organism-based. Also noted: dose 5 mg/kg, route oral. Particulars: in vivo. The essentials:
as §2

Data set [12] relates to Human immunodeficiency virus 1. The data set is described as follows: Antiviral activity against wild type HIV1 pNL4-3 infected in human MT4 cells assessed as inhibition of virus-induced cell death after 5 days by MTT assay in presence of 50% human serum. The data set is classed as functional, organism-based. Particulars: Human immunodeficiency virus 1, pNL4-3, MT4, 120 h.

In a further data set the test system is Rattus norvegicus. The data set is described as follows: Ratio of AUC in rat at 5 mg/kg, po co-administered with 5 mg/kg CYP3A4 inhibitor ritonavir to AUC in rat at 5 mg/kg, po in the absence of CYP3A4 inhibitor ritonavir. The data set is classed as ADME, organism-based. Particulars: in vivo.
The subject of data set [13] is Liver microsomes. Nature of the data set: Metabolic stability in human liver microsomes assessed as disappearance of the compound after 20 mins in the presence of 0.4 uM CYP3A4 inhibitor ritonavir.
Data set [14] concerns Human immunodeficiency virus 1. The data set is described as follows: Antiviral activity against HIV1 isolate 1 harboring protease L10I, E35D, N37D, M46I, I54V, G57R, L63P, A71V, T74P, I84V, L90M, I93L mutant infected in human MT4 cells assessed as inhibition of virus-induced cell death after 5 days by MTT assay relative to wild type HIV1 pNL4-3. The class given is functional.

Data set [15] concerns Human immunodeficiency virus 1. Nature of the data set: Antiviral activity against HIV1 harboring protease L10I, I13V, G16A, Q18H, L33F, N37D, M46I, I54V, G57R, Q61H,I62V, L63P, A71L, I72T, L76V, V77I, V82A, N88G, L90M, I93L mutant infected in human MT4 cells assessed as inhibition of virus-induced cell death after 5 days by MTT assay relative to wild type HIV1 pNL4-3. The class given is functional.

Data set [16] in a line: Permeability of the compound. The data set is classed as ADME. Particulars: not told; read-out: permeability.
A short description of data set [17]: Aqueous solubility of the compound. The data set is classed as physicochemical. The settings on record: buffer.

In the case of `COC(=O)N[C@H](C(=O)N[C@@H](Cc1ccccc1)C[C@H](O)[C@H](Cc1ccc(-c2ccccn2)cc1)NC(=O)[C@@H](NC(=O)OC)C(C)(C)C)C(C)(C)C`, the bioavailability (in general, the share of a dose that reaches the circulation, judged against a reference dose that is usually intravenous) in [1] was 7%; in [5], more than 100%. For the same compound, the pEC50 (as a rule, −log10 of the EC50, conventionally taken in molar units) in data set [2] is 8.22; in data set [12] it was 7.72. Further, the metabolised at 20 min in data set [3] worked out at 40%. Besides, the Cmax (in general, the peak of the concentration-time curve) in [4] came to 1550 ng/mL; in [11], 280 ng/mL. Further, the Stability entry with Liver microsomes [6] and with Liver microsomes [13] was “Stable” in each case. Moreover, the AUC (as a rule, the area under the concentration-time curve, a measure of exposure) amounted to 190 ng·h/mL in data set [7] and 4880 ng·h/mL in data set [9]. Further, the “fold change (FC)” value in data set [8] amounted to 20; in data set [10], 29. In the data set on Rattus norvegicus, the “Ratio AUC” value was determined as 25.
`COC(=O)N[C@H](C(=O)N[C@@H](Cc1ccccc1)C[C@H](O)[C@H](Cc1ccc(-c2cccnc2)cc1)NC(=O)[C@@H](NC(=O)OC)C(C)(C)C)C(C)(C)C`: the results for the bioavailability in data set [1] and in data set [5] were 5% and 25%, respectively. The “fold change (FC)” value is listed as 29 in data set [14], 2 in [8], 3 in data set [10] and 17 in data set [15]. Besides, the figures for the pEC50 in data set [2] and in data set [12] were 7.96 and 7.46, respectively. Moreover, the metabolised at 20 min in data set [3] is 40%. For the same compound, the Cmax is 430 ng/mL in data set [4] and 180 ng/mL in data set [11]. Also, the Stability result with Liver microsomes [6] and with Liver microsomes [13] was “Stable” each time. Also, the AUC stood at 160 ng·h/mL in data set [7] and 740 ng·h/mL in data set [9].
Take `COC(=O)N[C@H](C(=O)N[C@@H](Cc1ccccc1)C[C@H](O)[C@H](Cc1ccc(-c2cncc(F)c2)cc1)NC(=O)[C@@H](NC(=O)OC)C(C)(C)C)C(C)(C)C`: the Papp in data set [16] came out at 7.3 ×10⁻⁶ cm/s. In [1], this compound gave a bioavailability of 13%. Further, the “fold change (FC)” value in data set [14] was 38; in data set [8], 3; in data set [10], 3; in [15] it was 2. For the same compound, the pEC50 in [2] was 8.40; in data set [12], 7.62. Also, the metabolised at 20 min in data set [3] is 40%. Moreover, the AUC in data set [7] turned out to be 160 ng·h/mL. This compound also had a Cmax in data set [11] of 110 ng/mL. In data set [17], the concentration in solution (solubility) came to 10.4 µM (≈ 7.51 µg/mL).
